Laboratory results as given in ChEMBL document CHEMBL4033788, “Novel Ligustrazine-Based Analogs of Piperlongumine Potently Suppress Proliferation and Metastasis of Colorectal Cancer Cells in Vitro and in Vivo” (J Med Chem, 2018).
Active and inactive are the calls of the source. The calls are words filed in the database; no cut-off is given here.

Assays:
HCT-116 [1] = test: Antimigratory activity in human HCT116 cells assessed as inhibition of TGF-beta1-induced cell migration at 50 nM after 48 hrs by trans-well assay; type: functional, cell-based
Method in brief: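 HCT-116 cells (1 × 10^5/well) placed in upper chambers of 8 μm pore transwells. Lower chambers held, in triplicate, medium alone or TGF-β1 (10 ng/mL) with or without test agents (2, 10, 50 nM) for 48 h. Non-migrated cells removed, migrated cells stained with crystal violet, 10 fields per well counted blinded. Three independent experiments.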

K562 = test: Antiproliferative activity against human K562 cells after 72 hrs in presence of ligustrazine by MTT assay; type: functional, cell-based; conditions: K562, 72 h
Method in brief: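 Cells grown in RPMI 1640 with 10% FBS in 96-well plates overnight, then exposed to test agents in triplicate for 72 h. MTT (5 mg/mL stock) added for the last 4 h, formazan dissolved in DMSO, absorbance read at 570 nm. Inhibition = (1 − OD treated/OD control) × 100%.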

HCT-116 [2] = test: Antiproliferative activity against human HCT116 cells at 8 uM after 72 hrs by MTT assay; type: functional, cell-based
Method in brief: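 HCT-116 cells pretreated with or without GSH (10 mM) for 1 h, washed, then treated for 72 h. Viability measured by MTT and inhibitory rates calculated. Mean ± SD of three independent experiments.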

HCT-116 [3] = test: Inhibition of TGF-beta1-induced increase in expression levels of MMP-9 protein in human HCT116 cells at 50 nM after 48 hrs by Western blot analysis; type: functional, cell-based
Method in brief: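 HCT-116 cells (1 × 10^6/well, plated overnight) were exposed to TGF-β1 (10 ng/mL) for 48 h, with or without test compound; vehicle was 0.1% DMSO. Lysates (20 μg/lane) were run on 7.5% SDS-PAGE and blotted to PVDF, with primary antibody overnight at 4 °C and HRP/ECL detection. Band densities were normalised to β-actin across three independent experiments.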

[4] = molecular target: T1, Catenin beta-1 (Homo sapiens) (UniProt P35222); test: Inhibition of TGF-beta1-regulated decrease in cytoplasmic beta-catenin in human HCT116 cells at 50 nM after 48 hrs by Western blot analysis; type: cell-based
T1 sequence (whole entry): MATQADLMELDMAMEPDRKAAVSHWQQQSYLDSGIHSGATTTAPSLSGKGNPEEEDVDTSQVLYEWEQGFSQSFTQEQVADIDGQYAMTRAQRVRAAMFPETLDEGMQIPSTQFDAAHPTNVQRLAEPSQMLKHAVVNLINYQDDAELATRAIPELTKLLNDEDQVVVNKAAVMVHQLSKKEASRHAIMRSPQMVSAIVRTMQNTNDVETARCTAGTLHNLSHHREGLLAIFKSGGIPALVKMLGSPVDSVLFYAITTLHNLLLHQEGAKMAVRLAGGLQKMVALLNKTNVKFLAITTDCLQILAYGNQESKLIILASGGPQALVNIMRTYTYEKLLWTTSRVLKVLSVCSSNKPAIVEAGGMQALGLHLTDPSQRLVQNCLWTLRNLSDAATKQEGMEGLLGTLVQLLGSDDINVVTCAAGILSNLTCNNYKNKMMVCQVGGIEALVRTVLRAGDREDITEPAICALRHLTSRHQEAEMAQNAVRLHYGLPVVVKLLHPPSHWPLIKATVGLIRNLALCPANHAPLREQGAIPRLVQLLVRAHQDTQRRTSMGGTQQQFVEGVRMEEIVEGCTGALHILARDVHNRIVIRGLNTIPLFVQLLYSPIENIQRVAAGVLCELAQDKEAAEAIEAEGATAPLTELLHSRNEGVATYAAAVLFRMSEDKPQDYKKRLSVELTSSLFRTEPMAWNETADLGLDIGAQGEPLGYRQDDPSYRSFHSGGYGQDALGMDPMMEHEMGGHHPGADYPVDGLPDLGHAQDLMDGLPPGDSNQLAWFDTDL
Method in brief: (§1)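 Cytoplasmic and nuclear β-catenin were measured by Western blot in HCT-116 cells given TGF-β1 (10 ng/mL) for 48 h, with or without compound, against 0.1% DMSO vehicle. Lysates (20 μg/lane) were run on 7.5% gels and transferred to PVDF, with Lamin A among the antibodies used. Blots were read by ECL and densitometry, n = 3 independent experiments.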

HCT-116 [5] = test: Cytotoxicity against human HCT116 cells assessed as reduction in cell viability at 50 nM after 72 hrs by MTT assay; type: cell-based; conditions: hct-116, 72 h, 0.05 µM
Method in brief: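 HCT-116 cells exposed to TGF-β1 (10 ng/mL) alone or combined with test agent at 2, 10 or 50 nM for 24, 48 or 72 h. Viability read by MTT (formazan in DMSO, 570 nm).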

[6] = Stability of compound in human HCT116 cells at 1 uM after 4 hrs by LC-MS/MS analysis; type: ADME, cell-based; conditions: hct-116, 4 h
HCT-116 [7] = test: Antiproliferative activity against human HCT116 cells at […] after 72 hrs by MTT assay relative to control; type: functional; conditions: HCT-116, 72 h
Mus musculus = test: Acute toxicity in ICR mouse assessed as mortality at 400 mg/kg, ip administered for 14 days; type: organism-based; conditions: in vivo, 336 h
[8] = Acute toxicity in ICR mouse assessed as survival rate at 300 mg/kg, ip administered for 14 days relative to control; type: organism-based; conditions: in vivo
[9] = Acute toxicity in ICR mouse assessed as survival rate at 200 mg/kg, ip administered for 14 days relative to control; type: organism-based; conditions: in vivo
HCT-116 [10] = test: Antimetastatic activity against human HCT116 cells xenografted in BALB/c nude mouse model assessed as reduction in lung metastatic nodules at 2 to 4 mg/kg, ip administered thrice a week for 6 consecutive weeks by H and E staining-based assay; type: functional, organism-based
Method in brief: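 BALB/c nude mice received HCT-116 cells into the tail vein, then were randomized and dosed intraperitoneally (1, 2 or 4 mg/kg) three times weekly. Body weight recorded weekly. Lungs sectioned (4 μm), H&E stained, and nodule number and area scored blinded in three sections per mouse. Nodule counts n = 4–6 per group.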

HCT-116 [11] = test: Inhibition of TGF-beta1-induced increase in expression levels of MMP-9 protein in human HCT116 cells after 48 hrs by Western blot analysis; type: functional, cell-based
Method in brief: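 HCT-116 cells treated with or without TGF-β1 (10 ng/mL) for 48 h, with or without test agent. Lysates (20 μg/lane) run on 7.5% SDS-PAGE and transferred to PVDF. Probed for p-Akt (Ser473), Akt, p-GSK-3β (S9), GSK-3β, E-cadherin, MMP-9 and β-actin, detected by ECL. Densitometry relative to β-actin or total protein. Three independent experiments.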

[12] = molecular target: T1, Catenin beta-1 (Homo sapiens); test: Inhibition of TGF-beta1-regulated decrease in cytoplasmic beta-catenin in human HCT116 cells at 2 to 50 nM after 48 hrs by Western blot analysis; type: cell-based; method in brief: as §1
[13] = Thiol reactivity in DMSO assessed as methyl 2-(3-chloro-2-oxo-1-(3-(3,5,6-trimethylpyrazin-2-yl)acryloyl)piperidin-4-ylthio)acetate formation at 5 mg up to 8 hrs in presence of methyl thioglycolate by 1H NMR analysis

SMILES | Activity (HCT-116 [1]) | IC50 (K562) | Activity (HCT-116 [2]) | inhibition (HCT-116 [3]) | inhibition [4] | Activity (HCT-116 [5]) | Stability [6] | inhibition at […] (HCT-116 [7]) | Activity (Mus musculus) | survival at 336 h [8] | survival at 336 h [9] | Activity (HCT-116 [10]) | inhibition (HCT-116 [11]) | inhibition [12] | Drug metabolism [13]
COc1cc(/C=C/C(=O)N2CCC=CC2=O)cc(OC)c1OC [PIPLARTINE] | Active | 5.09 µM | Active | Active | Active | – | – | – | – | – | – | – | – | – | –
Cc1nc(C)c(/C=C/C(=O)N2CCC=C(Cl)C2=O)nc1C | – | – | – | – | – | Toxic | Stable | 82.9% | Toxic | 10% | 30% | Active | Dose-dependent effect | Active | Metabolite detected
